Measurements reported in BindingDB's records for doi:10.1016/j.ejmech.2021.113996 (The University of Michigan Medical School, 2022).

Key:
[1] = biological target: Phosphatidylinositol 4,5-bisphosphate 3-kinase catalytic subunit alpha isoform (Homo sapiens, UniProt P42336); experiment: Inhibition of human PI3Kalpha by TR-FRET based Adapta assay
[2] = biological target: T1, Phosphatidylinositol 4,5-bisphosphate 3-kinase catalytic subunit delta isoform (Homo sapiens, UniProt O00329); experiment: Inhibition of human PI3Kdelta by TR-FRET based Adapta assay
T1 sequence (O00329 whole entry): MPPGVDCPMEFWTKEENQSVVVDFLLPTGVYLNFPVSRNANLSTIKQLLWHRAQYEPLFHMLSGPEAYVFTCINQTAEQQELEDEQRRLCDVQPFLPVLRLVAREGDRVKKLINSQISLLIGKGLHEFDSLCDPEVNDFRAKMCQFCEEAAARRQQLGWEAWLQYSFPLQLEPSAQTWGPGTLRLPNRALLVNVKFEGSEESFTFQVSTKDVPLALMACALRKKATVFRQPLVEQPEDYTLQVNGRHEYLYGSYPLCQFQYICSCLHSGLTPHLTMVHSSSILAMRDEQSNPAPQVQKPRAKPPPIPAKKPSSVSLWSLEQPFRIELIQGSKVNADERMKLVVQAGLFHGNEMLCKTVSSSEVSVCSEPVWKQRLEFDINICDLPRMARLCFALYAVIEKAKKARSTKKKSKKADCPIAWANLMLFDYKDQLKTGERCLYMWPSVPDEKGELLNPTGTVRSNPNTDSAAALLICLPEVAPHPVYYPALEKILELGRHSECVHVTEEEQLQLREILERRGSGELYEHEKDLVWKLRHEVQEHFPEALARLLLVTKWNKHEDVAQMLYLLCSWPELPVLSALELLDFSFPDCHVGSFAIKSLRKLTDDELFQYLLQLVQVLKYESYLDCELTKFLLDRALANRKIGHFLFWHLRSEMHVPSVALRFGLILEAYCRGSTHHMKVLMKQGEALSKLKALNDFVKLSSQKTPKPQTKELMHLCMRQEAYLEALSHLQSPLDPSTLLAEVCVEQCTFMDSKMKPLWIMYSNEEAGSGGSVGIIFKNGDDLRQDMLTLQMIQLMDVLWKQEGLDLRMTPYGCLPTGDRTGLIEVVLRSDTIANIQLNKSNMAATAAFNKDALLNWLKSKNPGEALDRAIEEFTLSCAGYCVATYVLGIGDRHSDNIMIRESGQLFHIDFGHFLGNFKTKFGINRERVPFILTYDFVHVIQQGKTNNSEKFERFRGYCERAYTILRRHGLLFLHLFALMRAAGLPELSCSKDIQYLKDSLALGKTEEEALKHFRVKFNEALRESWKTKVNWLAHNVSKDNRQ

[3] = biological target: Phosphatidylinositol 4,5-bisphosphate 3-kinase catalytic subunit gamma isoform (Homo sapiens, UniProt P48736); experiment: Inhibition of human PI3Kgamma by TR-FRET based Adapta assay
Chain of Phosphatidylinositol 4,5-bisphosphate 3-kinase catalytic subunit gamma isoform (P48736 whole entry, canonical isoform): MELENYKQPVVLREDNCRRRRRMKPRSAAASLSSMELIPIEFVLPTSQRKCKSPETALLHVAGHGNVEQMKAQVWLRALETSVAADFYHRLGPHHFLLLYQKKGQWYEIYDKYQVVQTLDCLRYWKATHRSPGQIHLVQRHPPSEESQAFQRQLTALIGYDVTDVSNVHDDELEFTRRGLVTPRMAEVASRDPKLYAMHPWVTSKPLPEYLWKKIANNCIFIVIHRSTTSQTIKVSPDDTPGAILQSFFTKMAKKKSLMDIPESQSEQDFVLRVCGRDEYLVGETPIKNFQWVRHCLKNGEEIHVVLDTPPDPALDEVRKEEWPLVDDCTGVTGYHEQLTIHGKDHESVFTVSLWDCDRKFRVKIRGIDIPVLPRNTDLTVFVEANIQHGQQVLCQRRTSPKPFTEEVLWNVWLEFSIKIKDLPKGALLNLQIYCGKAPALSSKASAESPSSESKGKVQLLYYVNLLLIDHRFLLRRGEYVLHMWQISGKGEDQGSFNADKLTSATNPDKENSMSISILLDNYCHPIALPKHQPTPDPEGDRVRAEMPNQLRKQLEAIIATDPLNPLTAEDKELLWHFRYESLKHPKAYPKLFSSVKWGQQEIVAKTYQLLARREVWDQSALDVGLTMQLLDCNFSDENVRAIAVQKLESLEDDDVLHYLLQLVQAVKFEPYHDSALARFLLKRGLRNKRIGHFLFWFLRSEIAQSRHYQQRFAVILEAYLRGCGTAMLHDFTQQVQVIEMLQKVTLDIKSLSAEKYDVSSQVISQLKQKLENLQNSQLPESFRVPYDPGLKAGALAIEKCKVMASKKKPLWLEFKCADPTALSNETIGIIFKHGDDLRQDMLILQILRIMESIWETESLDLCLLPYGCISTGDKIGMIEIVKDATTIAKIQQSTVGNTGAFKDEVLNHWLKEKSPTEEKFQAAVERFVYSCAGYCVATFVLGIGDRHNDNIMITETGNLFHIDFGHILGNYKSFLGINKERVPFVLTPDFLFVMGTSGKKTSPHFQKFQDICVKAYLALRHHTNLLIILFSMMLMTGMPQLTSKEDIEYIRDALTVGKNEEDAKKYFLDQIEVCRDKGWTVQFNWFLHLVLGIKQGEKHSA

[4] = biological target: Phosphatidylinositol 4,5-bisphosphate 3-kinase catalytic subunit beta isoform (Homo sapiens, UniProt P42338); experiment: Inhibition of human PI3Kbeta by TR-FRET based Adapta assay
Chain of Phosphatidylinositol 4,5-bisphosphate 3-kinase catalytic subunit beta isoform (P42338 whole entry, canonical isoform): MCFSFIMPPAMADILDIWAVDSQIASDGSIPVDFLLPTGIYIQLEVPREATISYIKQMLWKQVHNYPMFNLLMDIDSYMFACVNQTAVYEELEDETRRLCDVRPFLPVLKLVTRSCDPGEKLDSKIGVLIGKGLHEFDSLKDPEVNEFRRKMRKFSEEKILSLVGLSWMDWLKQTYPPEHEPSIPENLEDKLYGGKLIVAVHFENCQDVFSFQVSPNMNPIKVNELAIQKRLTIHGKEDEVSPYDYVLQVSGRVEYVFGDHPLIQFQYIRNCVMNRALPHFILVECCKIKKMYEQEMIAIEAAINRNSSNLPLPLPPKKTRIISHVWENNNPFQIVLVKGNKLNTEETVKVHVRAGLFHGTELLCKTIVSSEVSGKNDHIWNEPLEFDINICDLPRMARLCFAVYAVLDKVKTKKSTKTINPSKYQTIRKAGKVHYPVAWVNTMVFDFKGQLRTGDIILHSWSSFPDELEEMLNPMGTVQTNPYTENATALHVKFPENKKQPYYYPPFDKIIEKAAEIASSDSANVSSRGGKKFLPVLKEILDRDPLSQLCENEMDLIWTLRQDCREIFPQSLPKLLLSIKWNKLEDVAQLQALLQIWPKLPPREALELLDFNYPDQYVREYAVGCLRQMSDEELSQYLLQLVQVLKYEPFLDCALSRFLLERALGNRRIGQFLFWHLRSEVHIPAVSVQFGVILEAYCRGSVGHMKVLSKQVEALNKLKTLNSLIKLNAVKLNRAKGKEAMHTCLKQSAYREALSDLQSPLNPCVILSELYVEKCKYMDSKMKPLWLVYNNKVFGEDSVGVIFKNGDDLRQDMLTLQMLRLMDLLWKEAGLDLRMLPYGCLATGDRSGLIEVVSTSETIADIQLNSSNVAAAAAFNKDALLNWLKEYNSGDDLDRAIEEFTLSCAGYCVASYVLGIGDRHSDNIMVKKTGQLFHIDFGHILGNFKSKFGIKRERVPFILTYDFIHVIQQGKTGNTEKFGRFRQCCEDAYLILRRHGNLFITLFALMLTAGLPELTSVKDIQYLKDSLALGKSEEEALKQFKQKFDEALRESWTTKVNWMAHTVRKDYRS
Summary of the method: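 Purified human PI3K isoforms α, β, γ and δ assayed by fluorescence-based Adapta TR-FRET lipid kinase assay (outsourced). Inhibitor range 0.1 nM–10 μM. IC₅₀ is the mean ± SEM of three experiments, each run in duplicate.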

Chain of Phosphatidylinositol 4,5-bisphosphate 3-kinase catalytic subunit alpha isoform (P42336 whole entry, canonical isoform): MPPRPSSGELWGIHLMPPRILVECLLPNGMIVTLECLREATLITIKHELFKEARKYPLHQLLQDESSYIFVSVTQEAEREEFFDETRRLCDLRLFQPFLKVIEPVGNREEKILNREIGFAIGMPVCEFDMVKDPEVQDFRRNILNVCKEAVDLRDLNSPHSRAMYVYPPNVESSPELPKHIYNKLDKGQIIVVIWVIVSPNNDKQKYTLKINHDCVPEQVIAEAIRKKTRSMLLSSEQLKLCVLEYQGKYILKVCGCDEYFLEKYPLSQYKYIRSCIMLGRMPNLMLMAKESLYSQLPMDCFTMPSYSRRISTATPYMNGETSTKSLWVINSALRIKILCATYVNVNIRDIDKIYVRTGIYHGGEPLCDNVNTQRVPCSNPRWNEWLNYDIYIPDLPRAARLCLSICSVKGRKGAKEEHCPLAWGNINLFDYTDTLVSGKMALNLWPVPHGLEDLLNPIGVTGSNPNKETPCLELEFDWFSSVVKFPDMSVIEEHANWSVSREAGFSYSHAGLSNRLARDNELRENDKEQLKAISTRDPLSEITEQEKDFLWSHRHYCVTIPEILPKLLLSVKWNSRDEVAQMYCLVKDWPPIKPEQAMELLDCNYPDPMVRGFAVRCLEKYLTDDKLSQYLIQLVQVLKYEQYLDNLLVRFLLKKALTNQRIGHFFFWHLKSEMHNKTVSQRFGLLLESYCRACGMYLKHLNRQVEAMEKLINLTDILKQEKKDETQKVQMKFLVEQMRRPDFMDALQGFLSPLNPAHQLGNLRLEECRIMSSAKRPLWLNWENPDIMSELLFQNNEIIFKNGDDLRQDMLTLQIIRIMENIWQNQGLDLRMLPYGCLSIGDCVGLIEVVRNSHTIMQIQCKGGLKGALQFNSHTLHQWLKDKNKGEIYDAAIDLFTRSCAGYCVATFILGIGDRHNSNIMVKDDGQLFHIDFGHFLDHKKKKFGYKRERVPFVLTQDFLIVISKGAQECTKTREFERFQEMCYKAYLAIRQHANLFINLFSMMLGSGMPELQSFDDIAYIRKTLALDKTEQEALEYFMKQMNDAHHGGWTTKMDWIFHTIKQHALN

Row | SMILES | IC50 [1] | IC50 [2] | IC50 [3] | IC50 [4]
1 | CC(=O)N1CCN(c2nc(N3CCOCC3)nc(-n3c(C(F)F)nc4ccccc43)n2)CC1 | 8.2 nM | 2.9 nM | – | –
2 | FC(F)c1nc2ccccc2n1-c1nc(N2CCNCC2)nc(N2CCOCC2)n1 | 180 nM | 142 nM | – | –
3 | CNCCN(CCO)c1nc(N2CCOCC2)nc(-n2c(C(F)F)nc3ccccc32)n1 | 148 nM | 47 nM | 869 nM | 627 nM
